Measured values as given in article PMC7893122 (Acta Pharmaceutica Sinica. B, 2020).

Legend:
BRD4 (BD1) = BRD4 (BD1) (Homo sapiens, UniProt O60885); test: Homogeneous time-resolved fluorescence binding assay, BRD4; details: for IC50: IC50 BRD4 (BD1), mean ± SD from three separate experiments; for fold less potent than compound 2 against BRD4: ratio of IC50 values
[1] = tested on: HH signaling pathway (GLI-responsive firefly luciferase reporter); test: Dual luciferase reporter assay; format: cell-based; details: for IC50: read-out: IC50 GLI-luc reporter
hERG channel = hERG channel (Homo sapiens, UniProt Q12809); test: hERG inhibition; format: cell-based
[2] = Pharmacokinetics in Sprague–Dawley rats; format: in vivo; details: rat; for AUC(0-inf) / AUC(0-t) / MRT inf / clearance / half-life / Cmax / Tmax: Sprague-Dawley, plasma; for Vss_obs: i.v. 1 mg/kg
[3] = tested on: SMOA1 MB allografts (SMO^W539L); test: SMOA1 MB allograft model; format: in vivo, nude mice; details: 20 mg/kg p.o., bid; Fig. 5A
In short: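 Primary SMOA1 MB allografts from ND2:SMOA1 transgenic mice grafted subcutaneously into nude mice. Dosing started at 100–150 mm3 tumour size: test compound p.o. twice daily, vehicle 0.5% CMC-Na, n ≥ 3 per group. Caliper measurement every 3 days; volume = 0.5 × length × width². Body weight tracked; group means ± SEM.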

SMO wild MB = details: 20 mg/kg p.o., bid; cited from earlier work
endogenous GLI2 = test: Western blot of endogenous GLI2 in light2 cells; format: cell-based; details: 25 at 10 and 100 nmol/L, GDC-0449 100 nmol/L
In short: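 Light2 cells treated with test compound, lysed in LDS sample buffer, and run on SDS-PAGE. Immunoblotting used anti-GLI2 (1:1000), with GAPDH (1:5000) as reference.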

Sequence of hERG channel (Q12809 whole entry): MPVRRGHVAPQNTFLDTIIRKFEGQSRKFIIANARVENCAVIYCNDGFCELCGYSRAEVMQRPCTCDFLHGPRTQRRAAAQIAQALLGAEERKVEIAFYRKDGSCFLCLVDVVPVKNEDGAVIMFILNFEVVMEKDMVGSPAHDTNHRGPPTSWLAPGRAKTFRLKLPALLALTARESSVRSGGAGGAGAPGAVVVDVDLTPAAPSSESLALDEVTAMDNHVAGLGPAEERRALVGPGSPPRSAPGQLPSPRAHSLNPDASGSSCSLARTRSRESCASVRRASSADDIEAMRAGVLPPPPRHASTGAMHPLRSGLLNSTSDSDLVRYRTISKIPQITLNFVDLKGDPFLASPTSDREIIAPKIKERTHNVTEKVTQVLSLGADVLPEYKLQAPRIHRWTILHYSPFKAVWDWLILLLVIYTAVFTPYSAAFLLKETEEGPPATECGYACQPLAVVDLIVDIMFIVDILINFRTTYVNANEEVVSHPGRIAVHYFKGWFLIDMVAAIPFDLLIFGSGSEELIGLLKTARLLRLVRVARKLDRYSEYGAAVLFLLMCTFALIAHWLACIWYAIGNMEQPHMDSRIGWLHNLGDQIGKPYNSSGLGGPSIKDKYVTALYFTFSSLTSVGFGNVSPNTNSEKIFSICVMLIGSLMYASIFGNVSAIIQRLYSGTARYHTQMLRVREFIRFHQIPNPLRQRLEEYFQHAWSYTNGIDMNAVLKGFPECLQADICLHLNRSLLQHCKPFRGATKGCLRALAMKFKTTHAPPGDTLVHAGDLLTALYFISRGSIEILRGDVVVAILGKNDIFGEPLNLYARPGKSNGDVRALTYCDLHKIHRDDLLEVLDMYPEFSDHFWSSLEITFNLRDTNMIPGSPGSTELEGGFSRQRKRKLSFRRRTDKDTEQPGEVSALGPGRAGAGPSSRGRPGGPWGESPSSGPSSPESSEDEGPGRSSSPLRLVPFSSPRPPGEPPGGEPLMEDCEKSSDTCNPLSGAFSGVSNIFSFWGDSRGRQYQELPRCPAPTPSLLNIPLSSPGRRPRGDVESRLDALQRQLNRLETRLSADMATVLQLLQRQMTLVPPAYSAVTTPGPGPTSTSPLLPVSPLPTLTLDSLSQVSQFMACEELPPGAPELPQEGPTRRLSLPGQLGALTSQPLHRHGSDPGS

SMILES: COc1nnc2ccc(N3CCC(c4ccc(OCCN5CCN(C)C(=O)[C@H]5C)cc4)CC3)nn12 [AZD5153 (4), (3R)-4-[2-[4-[1-(3-methoxy-[1,2,4]triazolo[4,3-b]pyridazin-6-yl)-4-piperidyl]phenoxy]ethyl]-1,3-dimethyl-piperazin-2-one, reference compound]
- IC50 (BRD4 (BD1)): 18.2 ± 2.7 nM
- IC50 [1]: 32.1 ± 7.71 nM

SMILES: Cc1nnn(C)c1-c1cnc2c3ccc(C(C)(C)O)cc3n([C@H](c3ccccc3)C3CCOCC3)c2c1 [BMS-986158 (1), reference compound]
- IC50 (BRD4 (BD1)): < 0.16 nM
- IC50 [1]: 0.15 ± 0.05 nM

SMILES: CCS(=O)(=O)Nc1ccc(Oc2ccc(F)cc2F)c(-c2cn(C)c(=O)c3[nH]ccc23)c1 [Compound 2, N-(4-(2,4-difluorophenoxy)-3-(6-methyl-7-oxo-6,7-dihydro-1H-pyrrolo[2,3-c]pyridin-4-yl)phenyl)ethanesulfonamide, reference compound]
- IC50 (hERG channel): 35500 nM
- AUC(0-inf) ([2]; iv, 1 mg/kg): 1200 ng·h/mL
- AUC(0-t) ([2]; iv, 1 mg/kg): 1190 ng·h/mL
- MRT inf ([2]; iv, 1 mg/kg): 187 min
- clearance ([2]; iv, 1 mg/kg): 17.6 mL/min/kg
- half-life ([2]; iv, 1 mg/kg): 164 min
- AUC(0-inf) ([2]; po, 3 mg/kg): 2050 ng·h/mL
- AUC(0-t) ([2]; po, 3 mg/kg): 2030 ng·h/mL
- Cmax ([2]; po, 3 mg/kg): 401 ng/mL
- MRT inf ([2]; po, 3 mg/kg): 327 min
- Tmax ([2]; po, 3 mg/kg): 165 min
- half-life ([2]; po, 3 mg/kg): 200 min
- Vss_obs [2]: 2.772 L/kg
- IC50 (BRD4 (BD1)): 3.4 ± 0.2 nM
- fold selectivity for the HH pathway against BRD4 (fold less potent against BRD4) ([1]; BRD4 (BD1) IC50 vs GLI-luc IC50): ~10 fold
- IC50 [1]: 0.41 ± 0.34 nM

SMILES: CCOC(=O)Nc1cc(-c2cc(NS(=O)(=O)CC)ccc2Oc2ccc(F)cc2F)cn(C)c1=O [Compound 5]
- IC50 (BRD4 (BD1)): 27.6 ± 5.7 nM
- fold less potent than compound 2 against BRD4 (BRD4 (BD1)): 8 fold
- IC50 [1]: 157 ± 1.3 nM

SMILES: CCS(=O)(=O)Nc1ccc(Oc2ccc(F)cc2F)c(-c2cc(NC(=O)OCCOC)c(=O)n(C)c2)c1 [Compound 6]
- IC50 (BRD4 (BD1)): > 100 nM
- IC50 [1]: > 100 nM

SMILES: CCCC(=O)Nc1cc(-c2cc(NS(=O)(=O)CC)ccc2Oc2ccc(F)cc2F)cn(C)c1=O [Compound 7]
- IC50 (BRD4 (BD1)): > 100 nM
- IC50 [1]: > 100 nM

SMILES: CCS(=O)(=O)Nc1ccc(Oc2ccc(F)cc2F)c(-c2cc(NS(=O)(=O)CC)c(=O)n(C)c2)c1 [Compound 8]
- IC50 (BRD4 (BD1)): 42.8 ± 9.6 nM
- IC50 [1]: > 100 nM

SMILES: CCS(=O)(=O)Nc1ccc(Oc2ccc(F)cc2F)c(-c2cc(Nc3ncc[nH]3)c(=O)n(C)c2)c1 [Compound 9]
- IC50 (BRD4 (BD1)): 47.6 ± 2.9 nM
- IC50 [1]: > 100 nM

SMILES: CCS(=O)(=O)Nc1ccc(Oc2ccc(F)cc2F)c(-c2cc(Nc3ccccn3)c(=O)n(C)c2)c1 [Compound 10]
- IC50 (BRD4 (BD1)): > 100 nM
- IC50 [1]: > 100 nM

SMILES: CCS(=O)(=O)Nc1ccc(Oc2ccc(F)cc2F)c(-c2cc(Nc3ccncn3)c(=O)n(C)c2)c1 [Compound 11]
- IC50 (BRD4 (BD1)): > 100 nM
- IC50 [1]: > 100 nM

SMILES: Cn1cc(-c2cc(N3CCC(CO)S3(=O)=O)ccc2Oc2ccc(F)cc2F)c2cc[nH]c2c1=O (stereo not shown) [Compound 12]
- IC50 (BRD4 (BD1)): 0.25 ± 0.05 nM
- IC50 [1]: 3.29 ± 0.14 nM

SMILES: Cn1cc(-c2cc(N3CCCC(CO)S3(=O)=O)ccc2Oc2ccc(F)cc2F)c2cc[nH]c2c1=O (stereo not shown) [Compound 13]
- IC50 (BRD4 (BD1)): 0.6 ± 0.07 nM
- IC50 [1]: 20.5 ± 7.74 nM

SMILES: CN(C)CCN1CCCN(c2ccc(Oc3ccc(F)cc3F)c(-c3cn(C)c(=O)c4[nH]ccc34)c2)S1(=O)=O [Compound 18]
- IC50 (BRD4 (BD1)): 1.52 ± 0.72 nM
- IC50 [1]: 56.1 ± 8.25 nM

SMILES: Cn1cc(-c2cc(N3CCCN(CCN4CCOCC4)S3(=O)=O)ccc2Oc2ccc(F)cc2F)c2cc[nH]c2c1=O [Compound 19]
- IC50 (BRD4 (BD1)): 1.47 ± 0.03 nM
- IC50 [1]: 17.7 ± 11 nM

SMILES: CN(CCO)CCN1CCCN(c2ccc(Oc3ccc(F)cc3F)c(-c3cn(C)c(=O)c4[nH]ccc34)c2)S1(=O)=O [Compound 20]
- IC50 (BRD4 (BD1)): 1.01 ± 0.34 nM
- IC50 [1]: 42.8 ± 30.7 nM

SMILES: Cn1cc(-c2cc(N3CCCN(CCN4CCC(CO)C4)S3(=O)=O)ccc2Oc2ccc(F)cc2F)c2cc[nH]c2c1=O (stereo not shown) [Compound 22]
- IC50 [1]: > 100 nM

SMILES: Cn1cc(-c2cc(N3CCCN(CC4(CO)COC4)S3(=O)=O)ccc2Oc2ccc(F)cc2F)c2cc[nH]c2c1=O [Compound 23]
- IC50 (BRD4 (BD1)): 0.58 ± 0.1 nM
- IC50 [1]: 45.8 ± 19.2 nM

SMILES: Cn1cc(-c2cc(N3CCCS3(=O)=O)ccc2Oc2ccc(F)cc2F)c2c(F)c[nH]c2c1=O [Compound 24]
- IC50 (hERG channel): > 40000 nM
- AUC(0-inf) ([2]; iv, 1 mg/kg): 509 ng·h/mL
- AUC(0-t) ([2]; iv, 1 mg/kg): 509 ng·h/mL
- MRT inf ([2]; iv, 1 mg/kg): 45.6 min
- clearance ([2]; iv, 1 mg/kg): 33.2 mL/min/kg
- half-life ([2]; iv, 1 mg/kg): 33.6 min
- AUC(0-inf) ([2]; po, 3 mg/kg): 473 ng·h/mL
- AUC(0-t) ([2]; po, 3 mg/kg): 473 ng·h/mL
- Cmax ([2]; po, 3 mg/kg): 474 ng/mL
- MRT inf ([2]; po, 3 mg/kg): 75.6 min
- Tmax ([2]; po, 3 mg/kg): 30 min
- half-life ([2]; po, 3 mg/kg): 57 min
- Vss_obs [2]: 1.513 L/kg
- IC50 (BRD4 (BD1)): 0.5 ± 0.06 nM
- IC50 [1]: 0.93 ± 0.16 nM

SMILES: Cn1cc(-c2cc(N3CCCS3(=O)=O)ccc2Oc2ccc(F)cc2F)c2cc(C(=O)O)[nH]c2c1=O [Compound 26]
- IC50 (BRD4 (BD1)): 21 ± 11 nM
- fold less potent than compound 2 against BRD4 (BRD4 (BD1)): > 4 fold
- IC50 [1]: > 100 nM

SMILES: Cn1cc(-c2cc(N3CCCCS3(=O)=O)ccc2Oc2ccc(F)cc2F)c2cc(C(=O)O)[nH]c2c1=O [Compound 27]
- IC50 (BRD4 (BD1)): 14.3 ± 4.52 nM
- fold less potent than compound 2 against BRD4 (BRD4 (BD1)): > 4 fold
- IC50 [1]: > 100 nM

SMILES: Cn1cc(-c2cc(N3CCCS3(=O)=O)ccc2Oc2ccc(F)cc2F)c2cc(C(N)=O)[nH]c2c1=O [Compound 28]
- IC50 (hERG channel): > 40000 nM
- IC50 (BRD4 (BD1)): 0.09 ± 0.04 nM
- fold less potent for the HH pathway than against BRD4 ([1]; GLI-luc IC50 vs BRD4 (BD1) IC50): 16 fold
- IC50 [1]: 1.5 ± 0.39 nM

SMILES: Cn1cc(-c2cc(N3CCCCS3(=O)=O)ccc2Oc2ccc(F)cc2F)c2cc(C(N)=O)[nH]c2c1=O [Compound 29]
- IC50 (BRD4 (BD1)): 0.09 ± 0.08 nM
- IC50 [1]: 2.46 ± 0.3 nM

SMILES: CCNC(=O)c1cc2c(-c3cc(N4CCCS4(=O)=O)ccc3Oc3ccc(F)cc3F)cn(C)c(=O)c2[nH]1 [Compound 30]
- IC50 (hERG channel): 6400 nM
- AUC(0-inf) ([2]; iv, 1 mg/kg): 278 ng·h/mL
- AUC(0-t) ([2]; iv, 1 mg/kg): 278 ng·h/mL
- MRT inf ([2]; iv, 1 mg/kg): 47.6 min
- clearance ([2]; iv, 1 mg/kg): 61.5 mL/min/kg
- half-life ([2]; iv, 1 mg/kg): 40.8 min
- AUC(0-inf) ([2]; po, 3 mg/kg): 9.91 ng·h/mL
- AUC(0-t) ([2]; po, 3 mg/kg): 9.91 ng·h/mL
- Cmax ([2]; po, 3 mg/kg): 15.2 ng/mL
- MRT inf ([2]; po, 3 mg/kg): 53.4 min
- Tmax ([2]; po, 3 mg/kg): 15 min
- half-life ([2]; po, 3 mg/kg): 81 min
- Vss_obs [2]: 2.891 L/kg
- IC50 (BRD4 (BD1)): 0.6 ± 0.41 nM
- IC50 [1]: 0.05 ± 0.01 nM

SMILES: CCNC(=O)c1cc2c(-c3cc(N4CCCCS4(=O)=O)ccc3Oc3ccc(F)cc3F)cn(C)c(=O)c2[nH]1 [Compound 31]
- IC50 (hERG channel): 11700 nM
- AUC(0-inf) ([2]; iv, 1 mg/kg): 217 ng·h/mL
- AUC(0-t) ([2]; iv, 1 mg/kg): 213 ng·h/mL
- MRT inf ([2]; iv, 1 mg/kg): 34.2 min
- clearance ([2]; iv, 1 mg/kg): 77.6 mL/min/kg
- half-life ([2]; iv, 1 mg/kg): 41.4 min
- AUC(0-inf) ([2]; po, 3 mg/kg): 22.1 ng·h/mL
- AUC(0-t) ([2]; po, 3 mg/kg): 18.3 ng·h/mL
- Cmax ([2]; po, 3 mg/kg): 15.5 ng/mL
- MRT inf ([2]; po, 3 mg/kg): 143 min
- Tmax ([2]; po, 3 mg/kg): 19.8 min
- half-life ([2]; po, 3 mg/kg): 93 min
- Vss_obs [2]: 3.512 L/kg
- IC50 (BRD4 (BD1)): 0.13 ± 0.005 nM
- IC50 [1]: 0.81 ± 0.24 nM

SMILES: CN1CCN(CCCNC(=O)c2cc3c(-c4cc(N5CCCS5(=O)=O)ccc4Oc4ccc(F)cc4F)cn(C)c(=O)c3[nH]2)CC1 [Compound 32]
- IC50 (BRD4 (BD1)): 0.75 ± 0.07 nM
- IC50 [1]: > 100 nM

SMILES: Cn1cc(-c2cc(N3CCCS3(=O)=O)ccc2Oc2ccc3occc3c2)c2cc[nH]c2c1=O [Compound 33]
- IC50 (BRD4 (BD1)): 2.85 ± 0.5 nM
- IC50 [1]: 1.03 ± 0.28 nM

SMILES: Cn1cc(-c2cc(N3CCCCS3(=O)=O)ccc2N[C@@H]2C[C@@H](CO)[C@@H](O)C2)c2cc[nH]c2c1=O [Compound 39]
- IC50 (BRD4 (BD1)): 3.42 ± 0.25 nM
- IC50 [1]: > 100 nM

SMILES: CS(=O)(=O)c1ccc(C(=O)Nc2ccc(Cl)c(-c3ccccn3)c2)c(Cl)c1 [GDC-0449, reference compound]
- Effect on tumor growth [3]: failed to affect the tumor growth
- Tumor growth inhibition in SMO wild MB mice (SMO wild MB): complete tumor growth inhibition
- Effect on abundance of endogenous GLI2 proteins (endogenous GLI2): no effect

SMILES: CN1C(=O)C(C)(C)Oc2c(-c3cn(C)c(=O)c4[nH]ccc34)cc(S(C)(=O)=O)cc21 [INCB-057643, reference compound]
- IC50 (BRD4 (BD1)): 11.6 ± 1.8 nM
- IC50 [1]: 40.6 ± 4.9 nM

SMILES: Cc1sc2c(c1C)C(c1ccc(Cl)cc1)=N[C@@H](CC(=O)Nc1ccc(O)cc1)c1nnc(C)n1-2 [OTX-015, reference compound]
- IC50 [1]: 0.64 ± 0.02 nM

SMILES: Cc1noc(C)c1-c1cnc2c(-c3ccc(C(=O)O)cc3)cn([C@@H](C)c3ccccn3)c2c1 [PLX51107, reference compound]
- IC50 [1]: 5.5 ± 1.3 nM
